# Test results from ChEMBL document CHEMBL4811293, “Novel irreversible covalent BTK inhibitors discovered using DNA-encoded chemistry” (Bioorg Med Chem, 2021).
# Square brackets hold non-standard residues; d marks the D form. Peptide text beside a SMILES is read from it. * marks the point of attachment. Oic = O=C(O)[C@@H]1C[C@@H]2CCCC[C@@H]2N1; Phe(4-CN) = N#Cc1ccc(C[C@H](N)C(=O)O)cc1; Acryloyl = C=CC(=O)*
# Assays:
# [1] = biological target: Tyrosine-protein kinase BTK (Homo sapiens, UniProt Q06187, C481S); assay: Inhibition of recombinant human N-terminal His-tagged BTK C481S mutant expressed in baculovirus infected in Sf9 cells incubated for 1 hr by TR-FRET assay
# How it was run: (§1)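 Proteros reporter displacement assay: enzyme pre-incubated with Cy5-labelled ATP-competitive kinase inhibitor probe, then unlabeled competitor added. Signal recorded for 1 hour and normalized at each time-point to high (enzyme + probe, no competitor) and low (enzyme, no probe, with competitor) controls. Technical triplicates.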
# [2] = biological target: T1, Tyrosine-protein kinase BTK (Homo sapiens, UniProt Q06187); assay: Inhibition of recombinant human N-terminal His-tagged BTK expressed in baculovirus infected in Sf9 cells assessed as inhibitory constant incubated for 1 hr by TR-FRET assay
# How it was run: (§2)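 Proteros reporter displacement assay. BTK is preincubated with a Cy5-labelled ATP-competitive probe, then unlabelled competitor is added and signal recorded over 1 h, in technical triplicates. Data normalized to high and low controls at each time point. IC50 is apparent after 1 h. kobs comes from a mono-exponential decay fit excluding the first point, and is refit as kobs = kinact·[I]/(KI+[I]) to give kinact, KI and kinact/KI.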
# [3] = biological target: T1, Tyrosine-protein kinase BTK; assay: Inhibition of recombinant human N-terminal His-tagged BTK expressed in baculovirus infected in Sf9 cells assessed as inactivation constant incubated for 1 hr by TR-FRET assay; how it was run: as §2
# [4] = biological target: T1, Tyrosine-protein kinase BTK; assay: Inhibition of recombinant human N-terminal His-tagged BTK expressed in baculovirus infected in Sf9 cells assessed as ratio of inactivation constant to inhibitory constant incubated for 1 hr by TR-FRET assay; how it was run: as §2
# [5] = test system: Tyrosine-protein kinase BTK (Homo sapiens), Q06187 [C481S]; assay: Binding affinity to BTK C481S mutant (unknown origin) by mass spectrometry analysis relative to control; set-up: concentration or dose not given beside the values
# How it was run: (§3)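 Wild-type or C481S BTK incubated with compound for one hour. Samples diluted to 0.1 mg/ml protein in 5% acetonitrile/0.1% formic acid, then reversed-phase C4 LC (80 °C, acetonitrile/0.1% FA gradient, UV 214 and 280 nm) coupled to positive-mode ESI-MS for intact mass. Adduct read as the mass shift versus BTK alone.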
# [6] = biological target: T1, Tyrosine-protein kinase BTK; assay: Binding affinity to recombinant human BTK (389 to 659 residues) expressed in insect cells assessed as change in melting temperature at 50 uM incubated for 120 mins by thermal shift assay
# How it was run: (§4)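 BTK (389-659), wild-type or C481S, at 5 μM with 50 μM compound for 120 min at room temperature in 20 mM HEPES pH 8.0, 0.5 mM TCEP, 150 mM NaCl, 0.01% Tween20, 0.5% DMSO. nanoDSF with a 20–95 °C ramp at 2.5 °C/min, tryptophan 350/330 nm ratio. Tm taken from the first-derivative maximum, three technical replicates. ΔTm is Tm with compound minus apo Tm.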
# [7] = biological target: T1, Tyrosine-protein kinase BTK; assay: Binding affinity to BTK (unknown origin) by mass spectrometry analysis relative to control; set-up: concentration or dose not given beside the values; how it was run: as §3
# [8] = biological target: T1, Tyrosine-protein kinase BTK; assay: Inhibition of recombinant human N-terminal His-tagged BTK expressed in baculovirus infected in Sf9 cells incubated for 1 hr by TR-FRET assay; how it was run: as §2
# [9] = test system: Tyrosine-protein kinase BTK (Homo sapiens), Q06187 [C481S]; assay: Binding affinity to recombinant human BTK C481S mutant (389 to 659 residues) expressed in insect cells assessed as change in melting temperature at 50 uM incubated for 120 mins by thermal shift assay; how it was run: as §4
# [10] = test system: Tyrosine-protein kinase BTK (Homo sapiens), Q06187 [C481S]; assay: Inhibition of recombinant human N-terminal His-tagged BTK C481S mutant expressed in baculovirus infected in Sf9 cells assessed as residence time incubated for 1 hr by TR-FRET assay; how it was run: as §1
# [11] = biological target: T1, Tyrosine-protein kinase BTK; assay: Inhibition of recombinant wild type human N-terminal His-tagged BTK expressed in baculovirus infected in Sf9 cells assessed as residence time incubated for 1 hr by TR-FRET assay; how it was run: as §1
# Tyrosine-protein kinase BTK (Homo sapiens, UniProt Q06187, C481S), sequence (Q06187 2-659 C481S limits assumed): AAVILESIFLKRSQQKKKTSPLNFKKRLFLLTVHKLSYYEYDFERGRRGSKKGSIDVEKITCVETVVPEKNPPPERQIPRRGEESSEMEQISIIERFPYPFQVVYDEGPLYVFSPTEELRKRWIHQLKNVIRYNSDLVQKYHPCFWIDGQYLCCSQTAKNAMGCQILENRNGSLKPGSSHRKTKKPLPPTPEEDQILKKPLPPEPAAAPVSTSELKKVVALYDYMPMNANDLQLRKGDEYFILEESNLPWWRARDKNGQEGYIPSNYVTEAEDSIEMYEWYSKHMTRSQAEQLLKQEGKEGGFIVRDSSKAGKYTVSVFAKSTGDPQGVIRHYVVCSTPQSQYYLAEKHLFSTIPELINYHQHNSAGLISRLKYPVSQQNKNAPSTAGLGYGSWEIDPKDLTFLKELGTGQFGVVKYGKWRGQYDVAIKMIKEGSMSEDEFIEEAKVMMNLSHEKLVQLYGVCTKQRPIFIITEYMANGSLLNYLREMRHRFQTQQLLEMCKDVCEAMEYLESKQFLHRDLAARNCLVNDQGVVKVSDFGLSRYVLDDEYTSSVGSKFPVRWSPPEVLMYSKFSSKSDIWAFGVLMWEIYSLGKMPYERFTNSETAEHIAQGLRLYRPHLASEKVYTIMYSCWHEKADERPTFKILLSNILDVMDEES
# T1 sequence (Q06187 whole entry): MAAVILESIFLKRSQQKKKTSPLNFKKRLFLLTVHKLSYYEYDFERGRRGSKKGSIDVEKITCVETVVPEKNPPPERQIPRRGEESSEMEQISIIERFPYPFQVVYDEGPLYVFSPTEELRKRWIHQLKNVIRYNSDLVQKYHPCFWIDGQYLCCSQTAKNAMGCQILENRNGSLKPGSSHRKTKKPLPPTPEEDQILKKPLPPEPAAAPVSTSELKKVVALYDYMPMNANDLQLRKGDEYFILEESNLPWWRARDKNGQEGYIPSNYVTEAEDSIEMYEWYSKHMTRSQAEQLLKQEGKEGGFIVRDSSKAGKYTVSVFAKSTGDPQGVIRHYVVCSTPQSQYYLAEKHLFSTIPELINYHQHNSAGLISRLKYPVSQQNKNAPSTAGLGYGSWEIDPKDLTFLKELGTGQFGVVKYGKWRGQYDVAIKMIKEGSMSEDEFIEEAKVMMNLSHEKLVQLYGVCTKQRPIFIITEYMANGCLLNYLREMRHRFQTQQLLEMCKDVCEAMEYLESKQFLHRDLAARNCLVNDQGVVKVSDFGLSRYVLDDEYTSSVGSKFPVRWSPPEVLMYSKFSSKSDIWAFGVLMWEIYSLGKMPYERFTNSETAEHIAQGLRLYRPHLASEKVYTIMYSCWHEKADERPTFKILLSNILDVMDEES
# Tyrosine-protein kinase BTK (Homo sapiens), Q06187 [C481S], sequence (Q06187 whole entry C481S, the tested form may be a part): as the sequence (Q06187 whole entry) above, with C481S counted along it
smiles,measurement,setting,value
CNC(=O)[C@@H](Cc1ccc(C#N)cc1)NC(=O)[C@@H](NC(=O)[C@]1(C)CO1)[C@@H](C)OC(C)(C)C,IC50,[1],> 59.2 µM
same,Ki,[2],1250 nM
same,Kinact,[3],8.22 10^-3/s
same,Ratio,[4],6580 s⁻¹ M⁻¹
same,Activity,[5],0%
same,ΔTm,[6],4.51 °C
same,Activity,[7],92.3%
same,IC50,[8],58.1 nM
same,ΔTm,[9],0.23 °C
CNC(=O)[C@H]1Cc2c([nH]c3ccccc23)CN1C(=O)c1occc1CNc1ccc2nccnc2c1,IC50,[1],0.00304 µM
same,Activity,[5],0%
same,ΔTm,[6],13.2 °C
same,TIME,[10],0.367 h
same,Activity,[7],0%
same,TIME,[11],0.15 h
same,IC50,[8],3.78 nM
same,ΔTm,[9],13.4 °C
CNC(=O)[C@H]1Cc2c([nH]c3ccccc23)CN1C(=O)C[C@@H](Cc1cccc(F)c1)NC(=O)C1CO1 (stereo partly specified),IC50,[1],> 59.2 µM
same,Ki,[2],9270 nM
same,Kinact,[3],1.54 10^-2/s
same,Ratio,[4],1660 s⁻¹ M⁻¹
same,IC50,[8],232 nM
C=CC(=O)N1[C@H](C(=O)N[C@@H](Cc2ccc(C#N)cc2)C(=O)NC)C[C@@H]2CCCC[C@@H]21 (Acryloyl-[Oic]-[Phe(4-CN)]-NHMe),IC50,[1],> 59.2 µM
same,Activity,[5],0%
same,Activity,[7],94.4%
same,IC50,[8],36400 nM
CNC(=O)[C@H]1Cc2c([nH]c3ccccc23)CN1C(=O)[C@@H](Cc1ccccc1)NC(=O)c1c[nH]c(C(N)=O)c1,IC50,[1],0.0562 µM
same,TIME,[10],0.233 h
same,TIME,[11],0.567 h
same,IC50,[8],22.7 nM
CNC(=O)[C@@H](Cc1ccc(C#N)cc1)NC(=O)[C@@H](NC(=O)[C@@H]1CO1)c1ccccc1,IC50,[1],> 59.2 µM
same,Ki,[2],1930 nM
same,Kinact,[3],9.41 10^-3/s
same,Ratio,[4],4880 s⁻¹ M⁻¹
same,Activity,[5],0%
same,ΔTm,[6],6.36 °C
same,Activity,[7],95.2%
same,IC50,[8],84.2 nM
same,ΔTm,[9],-0.15 °C
C=CC(=O)N1CCC[C@H](CC(=O)N2Cc3[nH]c4ccccc4c3C[C@@H]2C(=O)NC)C1,IC50,[1],> 59.2 µM
same,Ratio,[4],59.2 s⁻¹ M⁻¹
same,Activity,[5],0%
same,ΔTm,[6],6.55 °C
same,Activity,[7],97.9%
same,IC50,[8],4760 nM
same,ΔTm,[9],0.1 °C
